ChEMBL document CHEMBL5715950, “Characterization of molecular and cellular functions of the cyclin-dependent kinase CDK9 using a novel specific inhibitor” (Br J Pharmacol, 2014)
Calls of active or inactive are those of the source. No cut-off for these calls is given here.

Experiments:
[1] = molecular target: Cyclin-dependent kinase 9 (Homo sapiens) (UniProt P50750); assay: Inhibition of CDK9 in human HeLa cells assessed as upregulation of serine 5 phosphorylation at 10 uM incubated for 1 hr by chromatin immunoprecipitation assay; format: cell-based
HeLa [2] = assay: Inhibition of RNA synthesis in human HeLa cells stably transfected with luciferase reporter gene at 2 uM incubated for 30 mins followed by doxycycline addition and measured after 60 mins by RT-qPCR analysis relative to control; format: functional; conditions: 1.5 h, time 90 min
Procedure, shortened: (§1)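 Stably transfected HeLa cells carrying a tetracycline-inducible luciferase reporter: inhibitor or DMSO for 30 min, then 1 μg/mL doxycycline for 60 min. De novo reporter transcripts measured by RT-qPCR.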

[3] = Transcription level in human HeLa cells nuclear extract fused with Gal4-VP16 at 10 uM in presence of ATP by phosphorimaging analysis relative to control
THP-1 = assay: Induction of apoptosis in human THP-1 cells at > 2 uM incubated for 24 hrs by Annexin V-FITC/PI staining based flow cytometric analysis; format: functional, cell-based
Procedure, shortened: (§2)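 Cells grown at 37°C, 5% CO2 (A549, HeLa, MCF7 in DMEM high glucose; HCT116 in McCoy's 5A; THP1 and primary AML M4 apheresis blasts in RPMI1640), exposed to inhibitor or DMSO for 24 h. Apoptotic fraction by flow cytometry after annexin V-fluorescein/propidium iodide double staining. Means ± SD of three biological replicates; AML blasts from one patient, three technical replicates. Student's t-test versus DMSO/untreated.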

[4] = molecular target: Calcium/calmodulin-dependent protein kinase type IV (Homo sapiens, UniProt Q16566); assay: Inhibition of CAMK4 (unknown origin) incubated for 120 mins in presence of 33P-ATP by radiometric kinase assay
[5] = molecular target: Cyclin-dependent kinase 9 (Homo sapiens) (UniProt P50750); assay: Inhibition of CDK9 in human A549 cells assessed as downregulation of p21 mRNA expression at 1 to 10 uM incubated for 90 mins by RT-qPCR analysis relative to control; format: cell-based; conditions: dose 1-10 µM
[6] = molecular target: Glycogen synthase kinase-3 alpha (Homo sapiens, UniProt P49840); assay: Inhibition of GSK3A (unknown origin) incubated for 120 mins in presence of 33P-ATP by radiometric kinase assay
CDK6/cyclin D3 = CDK6/cyclin D3 (Homo sapiens, UniProt Q00534); assay: Inhibition of CDK6/Cyclin D3 (unknown origin) using ULight MBP peptide as substrate in presence of ATP incubated for 1 hr by FRET based LANCE Ultra KinaSelect screen assay; format: protein-complex assay
Procedure, shortened: (§3)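 Time-resolved FRET kinase assay with purified CDK-cyclin pairs. ULight MBP peptide substrate was 50 nM final. Buffer was 50 mM HEPES-KOH pH 7.5, 10 mM MgCl2, 1 mM EGTA and 2 mM DTT, with ATP at each kinase's KM (CDK2-cyclin A 3 μM). Reactions ran 1 h at room temperature, then 2 nM Eu-labelled anti-phospho antibody was added for detection. IC50 given as mean ± SD.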

[7] = molecular target: Cyclin-dependent kinase 9 (Homo sapiens) (UniProt P50750); assay: Inhibition of CDK9 in human HeLa cells assessed as downregulation of Serine 5 phosphorylation at 10 uM incubated for 60 mins by Western blotting analysis; format: cell-based
[8] = Inhibition of CDK2/Cyclin A (unknown origin) using ULight MBP peptide as substrate in presence of ATP incubated for 1 hr by FRET based LANCE Ultra KinaSelect screen assay; set-up: species or system Homo sapiens; procedure, shortened: as §3
CDK7/Cyclin H/MNAT1 = CDK7/Cyclin H/MNAT1 (Homo sapiens, UniProt P50613); assay: Displacement of kinase tracer 236 from CDK7/Cyclin H/MAT1 (unknown origin) assessed as dissociation constant incubated for 1 hr by LanthScreen Eu kinase binding assay; format: protein-complex assay
A549 [9] = assay: Induction of apoptosis in human A549 cells at 10 uM incubated for 24 hrs by Annexin V-FITC/PI staining based flow cytometric analysis; format: functional, cell-based; procedure, shortened: as §2
A549 [10] = assay: Induction of apoptosis in human A549 cells at 15 uM incubated for 24 hrs by Annexin V-FITC/PI staining based flow cytometric analysis; format: functional, cell-based; procedure, shortened: as §2
[11] = molecular target: Cyclin-dependent kinase 9 (Homo sapiens) (UniProt P50750); assay: Inhibition of CDK9 in human THP-1 cells assessed as downregulation of RPS15 mRNA expression by RT-qPCR analysis; format: cell-based
[12] = molecular target: Mitogen-activated protein kinase kinase kinase kinase 4 (Homo sapiens, UniProt O95819); assay: Inhibition of MAP4K4 (unknown origin) incubated for 120 mins in presence of 33P-ATP by radiometric kinase assay
HCT 116 TP53(-/-) = assay: Induction of apoptosis in human HCT116-p53-null cells at 10 uM incubated for 24 hrs by Annexin V-FITC/PI staining based flow cytometric analysis; format: functional, cell-based; procedure, shortened: as §2
[13] = molecular target: Cyclin-dependent kinase 9 (Homo sapiens) (UniProt P50750); assay: Inhibition of CDK9 in human A549 cells assessed as downregulation of GAPDH mRNA expression at 2 to 6 uM incubated for 90 mins by RT-qPCR analysis relative to control; format: cell-based; conditions: dose 2-6 µM
[14] = Inhibition of transcription in human HEK293T cells nuclear extract fused with Gal4-VP16 at 4 uM in presence of ATP by phosphorimaging analysis; format: functional; conditions: HEK-293T
Procedure, shortened: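 In vitro transcription from the adenovirus core promoter (Gal-ML, 380 bp G-free cassette), soluble or bead-immobilised template, using HEK293T nuclear extract supplemented with recombinant Gal4-VP16. ATP 60 μM (low), 100 μM, or 500 μM (high); magnesium varied in one series. Transcripts quantified by phosphorimaging.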

Leukemia cell = assay: Induction of apoptosis in human Acute myeloid leukemic cell at > 2 uM incubated for 24 hrs by Annexin V-FITC/PI staining based flow cytometric analysis; format: functional; procedure, shortened: as §2
[15] = molecular target: Cyclin-dependent kinase 9 (Homo sapiens) (UniProt P50750); assay: Inhibition of CDK9 in human A549 cells assessed as downregulation of GAPDH mRNA expression at 1 to 10 uM incubated for 90 mins by RT-qPCR analysis relative to control; format: cell-based; conditions: dose 1-10 µM
[16] = Selectivity ratio of IC50 for inhibition of CDK9/Cyclin T1 (unknown origin) to IC50 for inhibition of CDK7/Cyclin H/MAT1 (unknown origin)
[17] = molecular target: Cyclin-dependent kinase 9 (Homo sapiens) (UniProt P50750); assay: Inhibition of CDK9 in human A549 cells assessed as downregulation of MYC mRNA expression at 1 to 10 uM incubated for 90 mins by RT-qPCR analysis relative to control; format: cell-based; conditions: dose 1-10 µM
[18] = molecular target: Cyclin-dependent kinase 9 (Homo sapiens) (UniProt P50750); assay: Inhibition of CDK9 in human A549 cells assessed as downregulation of CCND1 mRNA expression at 2 to 6 uM incubated for 90 mins by RT-qPCR analysis relative to control; format: cell-based; conditions: dose 2-6 µM
HeLa [19] = assay: Induction of apoptosis in human HeLa cells at > 2 uM incubated for 24 hrs by Annexin V-FITC/PI staining based flow cytometric analysis; format: functional, cell-based; procedure, shortened: as §2
HeLa [20] = assay: Inhibition of RNA synthesis in human HeLa cells stably transfected with luciferase reporter gene at 0.04 to 2 uM incubated for 30 mins followed by doxycycline addition and measured after 60 mins by RT-qPCR analysis; format: functional, cell-based; conditions: dose 0.04-2 µM, time 90.0 min; procedure, shortened: as §1
[21] = Induction of apoptosis in human Acute myeloid leukemic cell at 10 uM incubated for 24 hrs by Annexin V-FITC/PI staining based flow cytometric analysis relative to control; format: functional, Leukemia cell; procedure, shortened: as §2

Cyclin-dependent kinase 9 (Homo sapiens), sequence (P50750 whole entry, the tested form may be a part): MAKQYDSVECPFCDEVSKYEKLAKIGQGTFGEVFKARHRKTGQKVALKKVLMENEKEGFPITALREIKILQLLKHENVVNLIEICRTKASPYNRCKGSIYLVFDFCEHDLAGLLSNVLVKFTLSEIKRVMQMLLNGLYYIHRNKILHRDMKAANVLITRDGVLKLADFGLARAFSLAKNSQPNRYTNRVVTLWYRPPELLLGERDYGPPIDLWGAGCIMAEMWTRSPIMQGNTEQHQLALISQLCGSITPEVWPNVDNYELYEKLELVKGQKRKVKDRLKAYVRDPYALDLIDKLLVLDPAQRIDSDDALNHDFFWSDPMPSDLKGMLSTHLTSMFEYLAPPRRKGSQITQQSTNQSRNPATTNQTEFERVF
Glycogen synthase kinase-3 alpha, sequence (P49840 whole entry): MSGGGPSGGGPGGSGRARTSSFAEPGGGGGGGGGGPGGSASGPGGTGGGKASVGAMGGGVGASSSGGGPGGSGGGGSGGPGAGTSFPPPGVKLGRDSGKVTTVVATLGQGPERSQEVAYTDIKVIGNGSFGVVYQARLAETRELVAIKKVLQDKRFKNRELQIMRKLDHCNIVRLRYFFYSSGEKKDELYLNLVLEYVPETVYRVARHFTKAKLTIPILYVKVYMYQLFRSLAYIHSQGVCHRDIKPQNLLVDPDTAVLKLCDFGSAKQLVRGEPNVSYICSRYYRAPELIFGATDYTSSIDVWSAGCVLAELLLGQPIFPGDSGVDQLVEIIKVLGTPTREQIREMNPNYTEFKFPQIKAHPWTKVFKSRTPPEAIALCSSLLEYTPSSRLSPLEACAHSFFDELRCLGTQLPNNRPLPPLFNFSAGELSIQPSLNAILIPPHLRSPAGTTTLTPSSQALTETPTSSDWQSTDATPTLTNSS
CDK7/Cyclin H/MNAT1, sequence (P51946 whole entry): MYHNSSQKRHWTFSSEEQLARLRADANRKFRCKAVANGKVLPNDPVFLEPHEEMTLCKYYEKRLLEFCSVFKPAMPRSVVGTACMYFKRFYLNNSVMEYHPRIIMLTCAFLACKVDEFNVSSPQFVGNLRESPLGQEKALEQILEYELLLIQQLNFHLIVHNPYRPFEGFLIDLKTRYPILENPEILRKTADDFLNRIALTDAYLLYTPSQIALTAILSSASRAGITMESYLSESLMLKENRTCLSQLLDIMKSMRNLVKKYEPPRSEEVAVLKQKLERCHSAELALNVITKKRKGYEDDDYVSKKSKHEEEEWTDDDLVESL
CDK7/Cyclin H/MNAT1, sequence (P50613 whole entry): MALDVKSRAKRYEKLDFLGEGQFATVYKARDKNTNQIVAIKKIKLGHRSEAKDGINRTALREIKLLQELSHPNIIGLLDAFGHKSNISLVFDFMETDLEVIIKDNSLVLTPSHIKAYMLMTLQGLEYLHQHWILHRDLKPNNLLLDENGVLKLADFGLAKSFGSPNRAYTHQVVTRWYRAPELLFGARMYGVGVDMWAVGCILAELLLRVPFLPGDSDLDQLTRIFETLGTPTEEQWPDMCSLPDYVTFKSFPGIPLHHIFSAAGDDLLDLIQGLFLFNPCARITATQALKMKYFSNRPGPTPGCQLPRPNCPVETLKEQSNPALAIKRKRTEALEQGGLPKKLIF
CDK7/Cyclin H/MNAT1, sequence (P51948 whole entry, further chain): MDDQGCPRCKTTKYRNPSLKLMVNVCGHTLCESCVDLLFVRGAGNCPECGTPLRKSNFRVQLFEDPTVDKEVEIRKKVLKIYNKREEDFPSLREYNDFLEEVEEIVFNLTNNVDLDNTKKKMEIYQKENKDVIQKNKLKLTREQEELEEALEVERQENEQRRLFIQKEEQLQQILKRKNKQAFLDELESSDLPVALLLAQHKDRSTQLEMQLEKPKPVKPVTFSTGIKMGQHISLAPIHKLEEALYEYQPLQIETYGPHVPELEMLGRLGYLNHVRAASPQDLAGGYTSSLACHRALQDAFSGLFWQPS
Mitogen-activated protein kinase kinase kinase kinase 4, sequence (O95819 whole entry): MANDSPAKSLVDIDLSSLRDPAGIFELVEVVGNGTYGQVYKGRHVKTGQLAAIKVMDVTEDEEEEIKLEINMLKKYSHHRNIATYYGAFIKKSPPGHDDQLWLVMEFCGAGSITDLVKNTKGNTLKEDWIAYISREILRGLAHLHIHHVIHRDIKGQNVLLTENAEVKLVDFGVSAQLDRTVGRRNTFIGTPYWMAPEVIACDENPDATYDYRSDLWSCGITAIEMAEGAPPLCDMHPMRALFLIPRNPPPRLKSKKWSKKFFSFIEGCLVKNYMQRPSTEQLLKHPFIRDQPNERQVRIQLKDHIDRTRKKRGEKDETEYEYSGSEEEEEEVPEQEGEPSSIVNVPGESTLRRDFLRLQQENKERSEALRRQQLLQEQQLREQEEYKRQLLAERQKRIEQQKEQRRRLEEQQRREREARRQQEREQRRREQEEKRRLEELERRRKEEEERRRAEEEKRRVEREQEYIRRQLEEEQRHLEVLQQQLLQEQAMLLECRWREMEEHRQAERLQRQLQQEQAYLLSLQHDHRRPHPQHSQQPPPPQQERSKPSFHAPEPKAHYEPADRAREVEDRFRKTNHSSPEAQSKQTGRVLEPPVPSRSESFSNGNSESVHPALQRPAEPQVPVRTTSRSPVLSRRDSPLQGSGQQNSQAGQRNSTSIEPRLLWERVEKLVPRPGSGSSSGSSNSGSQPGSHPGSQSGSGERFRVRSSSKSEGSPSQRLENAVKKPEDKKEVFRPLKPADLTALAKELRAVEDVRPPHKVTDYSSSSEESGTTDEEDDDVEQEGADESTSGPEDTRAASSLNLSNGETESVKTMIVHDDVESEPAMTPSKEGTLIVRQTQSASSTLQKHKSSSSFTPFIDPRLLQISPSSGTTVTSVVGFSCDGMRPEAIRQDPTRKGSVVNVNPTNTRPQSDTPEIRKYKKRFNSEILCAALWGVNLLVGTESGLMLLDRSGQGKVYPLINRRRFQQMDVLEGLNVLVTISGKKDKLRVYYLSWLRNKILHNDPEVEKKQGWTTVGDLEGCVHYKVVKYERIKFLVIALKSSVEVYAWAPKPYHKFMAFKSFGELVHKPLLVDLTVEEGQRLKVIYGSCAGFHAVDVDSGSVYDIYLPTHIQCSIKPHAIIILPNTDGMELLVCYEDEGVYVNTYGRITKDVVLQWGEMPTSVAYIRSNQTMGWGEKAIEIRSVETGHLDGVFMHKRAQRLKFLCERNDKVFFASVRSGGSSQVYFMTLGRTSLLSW
CDK6/cyclin D3, sequence (P30281 whole entry): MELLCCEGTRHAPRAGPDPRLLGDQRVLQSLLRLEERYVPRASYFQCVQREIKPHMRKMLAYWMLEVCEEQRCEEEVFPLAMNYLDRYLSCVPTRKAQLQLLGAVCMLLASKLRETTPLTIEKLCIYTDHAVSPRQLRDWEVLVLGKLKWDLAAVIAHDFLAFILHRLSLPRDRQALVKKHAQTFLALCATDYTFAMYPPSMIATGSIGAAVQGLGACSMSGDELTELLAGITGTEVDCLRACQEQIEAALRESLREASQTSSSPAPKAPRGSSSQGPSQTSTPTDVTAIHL
CDK6/cyclin D3, sequence (Q00534 whole entry): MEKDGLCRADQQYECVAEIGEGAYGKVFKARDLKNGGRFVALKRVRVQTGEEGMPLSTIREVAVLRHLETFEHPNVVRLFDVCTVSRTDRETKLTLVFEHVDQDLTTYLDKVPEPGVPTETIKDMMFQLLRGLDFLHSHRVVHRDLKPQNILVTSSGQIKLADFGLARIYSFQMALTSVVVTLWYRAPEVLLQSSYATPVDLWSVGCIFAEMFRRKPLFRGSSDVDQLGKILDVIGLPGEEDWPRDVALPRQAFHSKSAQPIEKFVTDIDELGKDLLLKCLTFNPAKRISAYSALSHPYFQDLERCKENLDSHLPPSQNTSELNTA
Calcium/calmodulin-dependent protein kinase type IV, sequence (Q16566 whole entry): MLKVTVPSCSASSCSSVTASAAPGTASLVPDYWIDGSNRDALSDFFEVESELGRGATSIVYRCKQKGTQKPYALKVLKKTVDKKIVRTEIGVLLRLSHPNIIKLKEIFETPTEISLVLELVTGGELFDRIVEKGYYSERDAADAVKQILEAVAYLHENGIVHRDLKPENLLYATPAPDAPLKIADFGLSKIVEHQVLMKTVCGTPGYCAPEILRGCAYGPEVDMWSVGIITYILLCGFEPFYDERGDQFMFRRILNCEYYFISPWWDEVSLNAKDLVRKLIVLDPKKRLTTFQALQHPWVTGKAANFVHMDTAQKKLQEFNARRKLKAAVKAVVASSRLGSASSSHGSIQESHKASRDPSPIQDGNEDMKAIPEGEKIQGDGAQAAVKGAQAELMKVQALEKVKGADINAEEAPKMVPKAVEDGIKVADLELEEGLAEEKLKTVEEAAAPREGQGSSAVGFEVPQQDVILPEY

COc1ccccc1-c1cc(Nc2cccc(NS(C)(=O)=O)c2)ncn1
inhibition [1]: Active
inhibition at 2 µM (HeLa [2]): 50%
level, % of control at 10 µM [3]: 20%
Activity (THP-1): Active
IC50 [4]: > 20000 nM
inhibition [5]: 50%
IC50 [6]: 1460 nM
IC50 (CDK6/cyclin D3): > 10000 nM
inhibition [7]: inactive
IC50 [8]: 2440 nM
Kd (CDK7/Cyclin H/MNAT1): 16000 nM
Activity (A549 [9]): Active
Activity (A549 [10]): Active
inhibition [11]: Active
IC50 [12]: 820 nM
Activity (HCT 116 TP53(-/-)): Active
inhibition [13]: 50%
inhibition at 4 µM [14]: 50%
Activity (Leukemia cell): Active
inhibition [15]: 50%
Ratio IC50 [16]: > 227
inhibition [17]: 50%
inhibition [18]: 50%
Activity (HeLa [19]): Active
inhibition (HeLa [20]): Active
Activity [21]: >60%
